For orientation: IC50 means the concentration needed to halve the response being measured.

The subject of series [1] is HepG2 cells. Put plainly: MTT reduction assay, HepG2 cells. In kind it is cell-based, human. The note with it: for IC50: MTT assay, HepG2, 24 h incubation; for cell viability at low doses / cell viability: MTT; for cell viability at low doses: HepG2, 100 and 200 μM; for cell viability: HepG2, 100 to 1,400 μM, 24 h, compared to control. In a few lines: (§1)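 Cells were plated at 2 × 10^5 cells/mL and cultured 24 h: BALB/3T3 in DMEM with 10% heat-inactivated calf serum, HepG2 in EMEM with 10% heat-inactivated FBS. Medium was then replaced with test compound at 100–1,400 μM, diluted from a 10 mM PBS stock, for 24 h. MTT reduction was read spectrophotometrically as viability relative to untreated control (100%), and IC50 was taken from the dose-response curve. Six independent experiments, triplicate wells.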

The test system of series [2] is BALB/3T3 cells. The series is described as follows: LDH release assay, BALB/3T3 cells. In kind it is cell-based, Mouse. Particulars: for IC50: LDH leakage assay, BALB/3T3, 24 h incubation; for LDH leakage (membrane integrity): LDH release, BALB/3T3, 100 to 1,400 μM, 24 h. Summed up:
(§2)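 Test compounds (10 mM stock in PBS) were diluted in complete medium: DMEM plus 10% heat-inactivated calf serum for BALB/3T3 cells, EMEM plus 10% heat-inactivated FBS for HepG2 cells. Cells were seeded at 2 × 10^5 cells/mL, grown 24 h, then exposed to 100–1,400 μM for 24 h at 37 °C, 5% CO2. Released LDH was taken as a percentage of total LDH absorbance, and IC50 was read from the dose-response curve. Six independent experiments, three wells each.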
A general note: LDH leaks from cells whose membrane has failed.

For series [3], the system named is HepG2 cells. Put plainly: LDH release assay, HepG2 cells. In kind it is cell-based, human. The note with it: for IC50: LDH leakage assay, HepG2, 24 h incubation; for LDH leakage (membrane integrity): LDH release, HepG2, 100 to 1,400 μM, 24 h. Summed up:
as §2

Series [4] concerns HepG2 cells. Put plainly: Neutral red uptake assay, HepG2 cells. In kind it is cell-based, human. Particulars: for cell viability at low doses / cell viability: NRU; for cell viability at low doses: HepG2, 100, 200, and 400 μM; for cell viability: HepG2, 100 to 1,400 μM, 24 h. In a few lines: (§3)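 Neutral red uptake, a measure of lysosomal activity. BALB/3T3 cells were grown in DMEM with 10% heat-inactivated calf serum and HepG2 cells in EMEM with 10% heat-inactivated FBS, both seeded at 2 × 10^5 cells/mL for 24 h. Cells were then exposed for 24 h to test compound at 100–1,400 μM, diluted in medium from a 10 mM PBS stock. Viability was measured spectrophotometrically against control cells, and IC50 was read from the dose-response curve. Six independent experiments, three wells per treatment.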

The next series concerns HK-2 cells. The note with it: MTT assay, 480 μM; cited from earlier work.
Series [5] deals with BALB/3T3 cells. The series is described as follows: MTT reduction assay, BALB/3T3 cells. In kind it is cell-based, Mouse. The note with it: for cell viability at low doses / cell viability: MTT; for cell viability at low doses: BALB/3T3, 100 and 200 μM; for cell viability: BALB/3T3, 100 to 1,400 μM, 24 h, compared to control. Summed up: as §1
On the technique in general: Tetrazolium assays rely on reduction of a dye to a coloured formazan, in cell work by metabolically active cells.

Series [6] concerns BALB/3T3 cells. Put plainly: Neutral red uptake assay, BALB/3T3 cells. Particulars: NRU; for cell viability at low doses: BALB/3T3, 100, 200, and 400 μM; for cell viability: BALB/3T3, 100 to 1,400 μM, 24 h. In kind it is cell-based, Mouse. In a few lines:
as §3

For `[Cl-].[Cl-].[Cl-].[Fe+3]` [Iron chloride, FeCl3 × 6H2O], the IC50 with HepG2 cells [1] is 1300 µM; with BALB/3T3 cells [2], 550 µM; in the series on HepG2 cells [3] it was 900 µM; with HepG2 cells [4] (NRU assay, HepG2, 24 h incubation), 1200 µM.

As to `CC(=O)[O-].CC(=O)[O-].[Ni+2]` [Ni (II) acetate], the cell viability result in the series with HK-2 cells was “less than 50%”.

As to `[Cl][Ni][Cl]` [Nickel chloride, NiCl2], the IC50 in the series with BALB/3T3 cells [5] (MTT assay, BALB/3T3, 24 h incubation) worked out at 700 µM; in the series on HepG2 cells [1], 400 µM; with BALB/3T3 cells [2], 300 µM; in the series with HepG2 cells [3] it was 800 µM. In addition, the “cell viability at low doses” value with BALB/3T3 cells [5], in the series with HepG2 cells [1], with BALB/3T3 cells [6] and in the series on HepG2 cells [4] was “increased” in each case. Further, the cell viability result in the series on BALB/3T3 cells [5], in the series with HepG2 cells [1], in the series on BALB/3T3 cells [6] and in the series with HepG2 cells [4] was “significantly decreased in a concentration-dependent manner” throughout. Moreover, the “LDH leakage (membrane integrity)” value in the series on BALB/3T3 cells [2] and with HepG2 cells [3] was “increasingly significant LDH leakage” each time.

On to `O.O.O.O.O.O.[Cl-].[Cl-].[Cl-].[Fe+3]` [Iron chloride, FeCl3 × 6H2O], for which the “cell viability at low doses” value with BALB/3T3 cells [5], with HepG2 cells [1], in the series on BALB/3T3 cells [6] and in the series with HepG2 cells [4] was “increased” each time. Also, the cell viability entry in the series with BALB/3T3 cells [5], with HepG2 cells [1], in the series on BALB/3T3 cells [6] and with HepG2 cells [4] was “significantly decreased in a concentration-dependent manner” each time. Moreover, the “LDH leakage (membrane integrity)” value in the series on BALB/3T3 cells [2] and in the series on HepG2 cells [3] was “increasingly significant LDH leakage” in each case.

The values are drawn from publication PMC6364161 (Journal of Veterinary Research, 2018).
